Results: ChEMBL document CHEMBL1130198, “Inhibition of tubulin polymerization by 5,6-dihydroindolo[2,1-alpha]isoquinoline derivatives” (J Med Chem, 1997)
pIC50: −log10 of the molar value.

Experiments:
[1] = target: T1, Tubulin (Bos taurus, UniProt Q6B856+Q862L2+Q862F3); assay: Inhibition of tubulin polymerization using isolated calf brain; format: functional
How it was run: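 Twice-cycled, MAP-containing calf brain microtubules depolymerized in PEMG buffer (0.8 M glutamate, pH 6.6-6.7) at 0 °C; compound in DMSO, preincubated 15 min at 37 °C, chilled, GTP added; turbidity at 350 nm over 20 min after shift from 2 to 37 °C.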

[2] = system: MCF7; assay: Inhibition of estrogen receptor positive MCF-7 human breast cancer cell proliferation; format: functional, cell-based
How it was run: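 MCF-7 cells in EMEM with 10% FCS; treatment medium contains dextran-charcoal-treated FCS; exposure ca. 8 days; glutaraldehyde fixation, crystal violet staining, optical density read at 578 nm.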

[3] = system: MDA-MB-231; assay: Inhibition of the growth of MDA-MB 231 human breast cancer cells; format: functional, cell-based
[4] = system: MDA-MB-231; assay: Inhibition of estrogen receptor negative MDA-MB 231 breast cancer cell proliferation at 10 uM; format: functional, cell-based; settings: Homo sapiens
How it was run: (§1)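 MDA-MB 231 cells grown in McCoy-5a with L-glutamine, gentamycin, NaHCO3 and 5% FCS, 5% CO2, 37 °C. Cells were seeded in 96-well plates and grown 2–3 days, then given medium containing compound; controls had 0.1% DMF. After about 4 days, cells were fixed with 1% glutaric dialdehyde, stained with 0.02% crystal violet, extracted with 70% EtOH, and OD578 was read against initial density.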

[5] = system: MDA-MB-231; assay: Inhibition of estrogen receptor negative MDA-MB 231 breast cancer cell proliferation at 1 uM; format: functional, cell-based; settings: Homo sapiens; how it was run: as §1
[6] = target: T1, Tubulin; assay: Inhibition of tubulin polymerization using isolated calf brain at 26 degrees C; format: functional
[7] = target: Tubulin alpha chain (Bos taurus) (UniProt P81947); assay: Inhibition of colchicine binding to tubulin; settings: concentration not given here
[8] = target: T1, Tubulin; assay: Inhibition of tubulin polymerization using isolated calf brain at 37 degrees C; format: functional
[9] = target: Tubulin (Bos taurus) (UniProt Q6B856+Q862L2+Q862F3); assay: Inhibition of colchicine binding to tubulin; format: functional; settings: concentration not given here
How it was run: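 Calf brain tubulin (prepared as for polymerization) diluted 1:10 in ice-cold PEM buffer (PIPES, EGTA, MgSO4, pH 6.6-6.7); 1 µM [3H]colchicine with 10 µM inhibitor, DMSO vehicle, 30 min at 37 °C; GTP added on ice, filtered through DEAE-cellulose, washed; tubulin-bound radioactivity by scintillation counting, tubulin-free mixtures as background. Mean of two independent experiments.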

[10] = system: MDA-MB-231; assay: Inhibition of estrogen receptor negative MDA-MB 231 breast cancer cell proliferation; format: functional, cell-based; settings: Homo sapiens
How it was run: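 MDA-MB 231 cells (hormone-independent) in McCoy-5a with 5% FCS, grown 2–3 days in 96-well plates at 37 °C, 5% CO2, then medium with test compound (DMF stock; 0.1% DMF controls) for about 4 days; glutaraldehyde fixation, 0.02% crystal violet staining, ethanol extraction, OD 578 nm versus initial density. IC50 from two independent experiments.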

Tubulin alpha chain (Bos taurus), sequence (P81947 whole entry, looked up): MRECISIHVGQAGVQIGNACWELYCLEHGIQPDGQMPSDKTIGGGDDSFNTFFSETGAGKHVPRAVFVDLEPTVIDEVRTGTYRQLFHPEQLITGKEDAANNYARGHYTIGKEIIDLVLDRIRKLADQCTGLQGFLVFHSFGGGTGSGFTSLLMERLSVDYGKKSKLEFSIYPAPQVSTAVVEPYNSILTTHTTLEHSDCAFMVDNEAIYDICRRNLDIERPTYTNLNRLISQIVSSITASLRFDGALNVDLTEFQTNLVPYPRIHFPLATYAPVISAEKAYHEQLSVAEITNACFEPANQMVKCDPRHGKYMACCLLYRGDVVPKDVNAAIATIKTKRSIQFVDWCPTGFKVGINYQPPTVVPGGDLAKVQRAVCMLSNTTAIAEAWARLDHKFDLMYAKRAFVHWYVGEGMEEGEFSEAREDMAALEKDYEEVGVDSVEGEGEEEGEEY

| pIC50 [2] | pIC50 [3] | SMILES | other results |
| --- | --- | --- | --- |
| 5.60 | 5.55 | CCC1Cc2cc(O)ccc2-c2c(C=O)c3ccc(O)cc3n21 (stereo unspecified) |  |
| 6.66 | 5.85 | CCCCC1Cc2cc(O)ccc2-c2c(C=O)c3ccc(O)cc3n21 (stereo unspecified) |  |
| 6.59 | 5.68 | CCCCC1Cc2cc(O)ccc2-c2c(/C=N/Cc3ccccc3)c3ccc(O)cc3n21 (stereo unspecified) |  |
|  | 5.24 | CCCCC1Cc2cc(OC)ccc2-c2c(/C=N/Cc3ccccc3)c3ccc(OC)cc3n21 (stereo unspecified) |  |
| 6.19 | 6.70 | CCCCC1Cc2cc(O)ccc2-c2c(C=O)c3cc(O)ccc3n21 (stereo unspecified) | IC50 [8]: 19000 nM |
| < 5.00 | 5.49 | CCCCC1Cc2cc(O)ccc2-c2c(C=O)c3cc(O)c(O)cc3n21 (stereo unspecified) | IC50 [8]: 19000 nM |
| 5.60 | 5.66 | CCCCC1Cc2cc(O)ccc2-c2c(C(C)=O)c3ccc(O)cc3n21 (stereo unspecified) |  |
|  | 5.15 | CCCCC1Cc2cc(OC)ccc2-c2c(CNCc3ccccc3)c3ccc(OC)cc3n21 (stereo unspecified) |  |
| 6.54 | 6.52 | CCCC1Cc2cc(O)ccc2-c2c(C=O)c3ccc(O)cc3n21 (stereo unspecified) |  |
| 6.27 |  | CCCCC1Cc2cc(O)ccc2-c2c(C#N)c3ccc(O)cc3n21 (stereo unspecified) | pIC50 [10]: 6.52; IC50 [8]: 13000 nM; inhibition [7]: 48% |

Second part, the molecule before the results:

| SMILES | pIC50 [2] | pIC50 [3] | other results |
| --- | --- | --- | --- |
| CCCC1Cc2cc(O)ccc2-c2c(C=O)c3ccc(O)cc3n21 (single isomer, unassigned; (-)) [listing 1 of 2 here] |  |  | IC50 [1]: > 70000 nM |
| COc1cc2c(cc1O)CC[C@@H]1[C@@H]2CC[C@]2(C)[C@@H](O)CC[C@@H]12 [2-METHOXYESTRADIOL] |  |  | pIC50 [4]: 5.30; pIC50 [5]: 6.60; IC50 [1]: 60000 nM; IC50 [6]: 12000 nM; inhibition [7]: 44% |
| CCCCC1Cc2cc(OC)ccc2-c2c(/C=N/O)c3ccc(OC)cc3n21 (stereo unspecified) |  | < 5.00 |  |
| CCCCC1Cc2cc(OC)ccc2-c2c(/C=N/C)c3ccc(OC)cc3n21 (stereo unspecified) |  | 5.11 |  |
| CCCCC1Cc2cc(OC)ccc2-c2c(C#N)c3cc(OC)c(OC)cc3n21 (stereo unspecified) |  | 5.57 |  |
| COc1cc2c(c(OC)c1OC)-c1ccc(OC)c(=O)cc1[C@@H](NC(C)=O)CC2 [COLCHICINE] |  | 7.52 |  |
| CCCCC1Cc2cc(OC)ccc2-c2c(C=O)c3cc(OC)ccc3n21 (stereo unspecified) |  | < 5.00 |  |
| CCCCC1Cc2cc(OC)ccc2-c2c(C=O)c3ccc(OC)cc3n21 (stereo unspecified) |  | 5.06 |  |
| CCCCC1Cc2cc(OC)ccc2-c2c(C#N)c3ccc(OC)cc3n21 (stereo unspecified) |  | 5.51 |  |
| CCCCC1Cc2cc(OC)ccc2-c2c(C=O)c3cc(OC)c(OC)cc3n21 (stereo unspecified) |  | 5.05 |  |
| CCCCC1Cc2cc(OC)ccc2-c2c(C(C)=O)c3ccc(OC)cc3n21 (stereo unspecified) |  | < 5.00 |  |
| CCCCC1Cc2cc(O)ccc2-c2c(C=O)c3ccc(O)cc3n21 (single isomer, unassigned; (-)) [listing 1 of 2 here] |  |  | IC50 [1]: > 60000 nM |
| CCCCC1Cc2cc(OC)ccc2-c2c(CNC)c3ccc(OC)cc3n21 (stereo unspecified) |  | 5.68 |  |
| CCCC1Cc2cc(OC)ccc2-c2c(C=O)c3ccc(OC)cc3n21 (stereo unspecified) |  | < 5.00 |  |
| CCCCC1Cc2cc(O)ccc2-c2c(C=O)c3ccc(O)cc3n21 (single isomer, unassigned; (-)) [listing 2 of 2 here] |  |  | inhibition [9]: 22% |
| CC/C(=C(\c1ccccc1)c1ccc(OCCN(C)C)cc1)c1ccccc1 [TAMOXIFEN] | 6.82 |  |  |
| CCCCC1Cc2cc(O)ccc2-c2c(C=O)c3ccc(O)cc3n21 (stereo in doubt; (+)-6c) [listing 1 of 2 here] |  |  | inhibition [9]: 69% |
| CCCCC1Cc2cc(O)ccc2-c2c(C=O)c3ccc(O)cc3n21 (stereo in doubt; (+)-6c) [listing 2 of 2 here] |  |  | IC50 [1]: 3100 nM |
| CCCCC1Cc2cc(O)ccc2-c2cc3cc(O)c(O)cc3n21 (stereo unspecified) | < 5.00 | < 5.00 |  |
| COc1cc([C@@H]2c3cc4c(cc3[C@H](O)[C@H]3COC(=O)[C@H]23)OCO4)cc(OC)c1OC [PODOFILOX] |  | 7.59 |  |
| CCCC1Cc2cc(O)ccc2-c2c(C=O)c3ccc(O)cc3n21 (single isomer, unassigned; (+)) [listing 1 of 2 here] |  |  | inhibition [9]: 53% |
| CCCC1Cc2cc(O)ccc2-c2c(C=O)c3ccc(O)cc3n21 (single isomer, unassigned; (+)) [listing 2 of 2 here] |  |  | IC50 [1]: 11000 nM |
| CCCCC1Cc2cc(OC)ccc2-c2cc3cc(OC)c(OC)cc3n21 (stereo unspecified) |  | < 5.00 |  |
| CCCC1Cc2cc(O)ccc2-c2c(C=O)c3ccc(O)cc3n21 (single isomer, unassigned; (-)) [listing 2 of 2 here] |  |  | inhibition [9]: 27% |
| CCCCC1Cc2cc(O)ccc2-c2c(C#N)c3cc(O)c(O)cc3n21 (stereo unspecified) | 5.57 | 5.47 | IC50 [8]: 25000 nM; inhibition [7]: 54% |
| CC[C@]1(O)C[C@@H]2CN(CCc3c([nH]c4ccccc34)[C@@](C(=O)OC)(c3cc4c(cc3OC)N(C)[C@H]3[C@@](O)(C(=O)OC)[C@H](OC(C)=O)[C@]5(CC)C=CCN6CC[C@]43[C@@H]65)C2)C1 [VINBLASTINE] |  | 7.96 |  |
